The source made the active and inactive calls.
Assays:
[1] = target: T1, Bifunctional epoxide hydrolase 2 (Homo sapiens, UniProt P34913); assay: Inhibition of recombinant human sEH expressed in baculovirus expression system using MNPC as substrate by fluorescence-based assay
T1 sequence (P34913 whole entry): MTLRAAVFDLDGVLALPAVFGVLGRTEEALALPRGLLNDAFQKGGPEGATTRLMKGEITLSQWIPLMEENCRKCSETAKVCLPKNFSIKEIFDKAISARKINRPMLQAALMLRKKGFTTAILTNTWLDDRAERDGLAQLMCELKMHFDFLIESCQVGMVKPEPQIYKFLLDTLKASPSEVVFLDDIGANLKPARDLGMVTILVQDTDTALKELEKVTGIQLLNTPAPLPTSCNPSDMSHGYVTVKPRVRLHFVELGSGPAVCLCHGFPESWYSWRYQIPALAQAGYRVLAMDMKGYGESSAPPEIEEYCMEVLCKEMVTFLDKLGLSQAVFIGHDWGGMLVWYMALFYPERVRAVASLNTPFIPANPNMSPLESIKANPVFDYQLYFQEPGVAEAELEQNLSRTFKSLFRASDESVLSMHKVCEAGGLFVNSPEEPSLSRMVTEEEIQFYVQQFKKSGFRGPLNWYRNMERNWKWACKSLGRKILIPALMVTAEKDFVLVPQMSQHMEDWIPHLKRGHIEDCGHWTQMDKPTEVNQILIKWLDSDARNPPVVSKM
Summary of the method: (§1)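 Recombinant human, mouse or rat sEH tested with serial dilutions of inhibitor in 96-well format. MNPC substrate at 5 μM final. Fluorescent 6-methoxynaphthaldehyde product read at ex 330 / em 465 nm. IC50 derived from these readings.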

[2] = target: T2, Bifunctional epoxide hydrolase 2 (Rattus norvegicus, UniProt P80299); assay: Inhibition of recombinant rat sEH expressed in baculovirus expression system using MNPC as substrate by fluorescence-based assay; summary of the method: as §1
T2 sequence (P80299 whole entry): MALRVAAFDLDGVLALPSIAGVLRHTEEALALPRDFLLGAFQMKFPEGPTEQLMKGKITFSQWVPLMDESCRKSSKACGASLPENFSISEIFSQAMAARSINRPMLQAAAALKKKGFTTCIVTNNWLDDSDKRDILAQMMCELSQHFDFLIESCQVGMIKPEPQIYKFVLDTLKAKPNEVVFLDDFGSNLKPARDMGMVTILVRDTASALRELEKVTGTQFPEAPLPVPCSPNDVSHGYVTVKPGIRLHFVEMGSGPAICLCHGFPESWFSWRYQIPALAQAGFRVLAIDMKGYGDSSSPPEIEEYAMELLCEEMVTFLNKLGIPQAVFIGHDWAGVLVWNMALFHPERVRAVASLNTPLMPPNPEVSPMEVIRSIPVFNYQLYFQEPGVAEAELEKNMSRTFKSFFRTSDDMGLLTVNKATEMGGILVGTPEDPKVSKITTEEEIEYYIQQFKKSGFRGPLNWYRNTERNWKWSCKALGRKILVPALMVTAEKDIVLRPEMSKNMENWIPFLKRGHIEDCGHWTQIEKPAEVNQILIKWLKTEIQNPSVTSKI

[3] = target: T3, Bifunctional epoxide hydrolase 2 (Mus musculus, UniProt P34914); assay: Inhibition of recombinant mouse sEH expressed in baculovirus expression system using MNPC as substrate by fluorescence-based assay; summary of the method: as §1
T3 sequence (P34914 whole entry): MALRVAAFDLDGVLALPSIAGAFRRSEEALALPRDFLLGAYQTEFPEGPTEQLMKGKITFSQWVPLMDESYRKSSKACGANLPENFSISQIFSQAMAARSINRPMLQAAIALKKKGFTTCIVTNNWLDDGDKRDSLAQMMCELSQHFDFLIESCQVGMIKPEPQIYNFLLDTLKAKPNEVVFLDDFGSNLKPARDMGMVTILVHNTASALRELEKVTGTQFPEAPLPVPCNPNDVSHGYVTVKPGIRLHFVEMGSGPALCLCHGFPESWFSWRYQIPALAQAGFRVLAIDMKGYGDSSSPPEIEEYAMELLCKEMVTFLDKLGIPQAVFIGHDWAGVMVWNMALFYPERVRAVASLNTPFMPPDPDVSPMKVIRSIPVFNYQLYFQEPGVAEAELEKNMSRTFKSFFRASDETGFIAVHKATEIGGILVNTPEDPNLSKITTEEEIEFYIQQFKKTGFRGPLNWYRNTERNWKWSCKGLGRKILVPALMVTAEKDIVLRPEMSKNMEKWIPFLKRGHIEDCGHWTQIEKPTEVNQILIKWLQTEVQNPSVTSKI

[4] = Cmax in Sprague-Dawley rat at 100 mg/kg, po measured up to 96 hrs by LC/MS/MS analysis; assay type: ADME, organism-based; set-up: route oral, dose 100 mg/kg, time <=96; conditions: in vivo
Summary of the method: (§2)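 Male SD rats (8 weeks, 250–300 g, n=4/group) given a single oral gavage of 100 mg/kg in 100% NEOBEE 1053. Plasma concentrations followed over a 96-h time course. Blood processed and quantified by an earlier reported method. Parameters reported as mean ± SEM.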

[5] = AUC in Sprague-Dawley rat at 100 mg/kg, po measured up to 96 hrs by LC/MS/MS analysis; assay type: ADME, organism-based; set-up: route oral, dose 100 mg/kg, time <=96; conditions: in vivo; summary of the method: as §2
[6] = Half life in Sprague-Dawley rat at 100 mg/kg, po measured up to 96 hrs by LC/MS/MS analysis; assay type: ADME, organism-based; conditions: in vivo; summary of the method: as §2
Rattus norvegicus = assay: Antinociceptive activity against LPS-induced inflammatory pain Sprague-Dawley rat model assessed as increase in paw withdrawal threshold at 100 mg/kg, po measured up to 6 hrs by von Frey assay; assay type: functional, organism-based; conditions: time hrs <=6
Summary of the method: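 Male SD rats, n=4/group, randomized and blinded. Baseline von Frey mechanical withdrawal thresholds taken before dosing. Oral gavage of 100 mg/kg in 1 mL 100% NEOBEE 1053 (vehicle control alongside). Immediately after, 50 μL of 0.2 μg/mL LPS in saline injected intraplantar into one hind paw. Ipsilateral thresholds measured 3–5 times per rat per time point over 6 h. Expressed as percent of baseline, group mean ± SEM.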

[7] = Tmax in Sprague-Dawley rat at 100 mg/kg, po measured up to 96 hrs by LC/MS/MS analysis; assay type: ADME, organism-based; conditions: in vivo; summary of the method: as §2

Structure (SMILES) | IC50 [1] [nM] | IC50 [2] [nM] | IC50 [3] [nM] | Cmax [4] [nM] | AUC [5] [µM·h] | t1/2 [6] [h] | Activity (Rattus norvegicus) | Tmax [7] [h]
CCCCCCCCCCCCCCCC(=O)NCc1ccccc1 | 524 | 370 | 422 |  |  |  |  | 
CCCCC/C=C\C/C=C\C/C=C\C/C=C\CCCC(=O)NCc1cccc(OC)c1 | 55 | 22 | 73 |  |  |  |  | 
CCCCC/C=C\C/C=C\CCCCCCCC(=O)NCc1cccc(OC)c1 | 92 | 43 | 38 |  |  |  |  | 
CCCCC/C=C\C/C=C\CCCCCCCC(=O)NCCc1ccccc1 |  | 33 | 91 |  |  |  |  | 
CC/C=C\C/C=C\C/C=C\CCCCCCCC(=O)NCc1ccccc1 | 134 | 23 | 28 | 54 | 0.723 | 14.6 | inactive | 6
CC/C=C\C/C=C\C/C=C\CCCCCCCC(=O)NCCc1ccccc1 | 15 | 15 | 39 |  |  |  |  | 
CCCCC/C=C\C/C=C\CCCCCCCC(=O)NCc1ccc(OC)c(OC)c1 | 104 | 111 | 148 |  |  |  |  | 
CCCCC/C=C\C/C=C\C/C=C\C/C=C\CCCC(=O)NCc1ccccc1 | 123 | 40 | 50 |  |  |  |  | 
CCCCCCCCCCCCCCCCCC(=O)NCc1cccc(OC)c1 | 16100 | 28700 | 89900 |  |  |  |  | 
CCCCCCCC/C=C\CCCCCCCC(=O)NCc1cccc(OC)c1 | 241 | 84 | 126 |  |  |  |  | 
CC/C=C\C/C=C\C/C=C\C/C=C\C/C=C\CCCC(=O)NCc1cccc(OC)c1 | 63 | 18.6 | 49 |  |  |  |  | 
CC/C=C\C/C=C\C/C=C\CCCCCCCC(=O)NCc1cccc(OC)c1 | 76 | 9.3 | 27 |  |  |  |  | 
CCCCC/C=C\C/C=C\CCCCCCCC(=O)NCc1ccccc1 | 155 | 41 | 44 | 519 | 3.69 | 9 | Active | 3
CC/C=C\C/C=C\C/C=C\CCCCCCCC(=O)NCc1ccc(OC)c(OC)c1 | 84 | 90 | 122 |  |  |  |  | 
CCCCCCCCCCCCCCCC(=O)NCc1ccc(OC)c(OC)c1 | 7060 | 15900 | > 100000 |  |  |  |  | 
CCCCCCCCCCCCCCCC(=O)NCc1cccc(OC)c1 | 235 | 113 | 159 |  |  |  |  | 
CCCCCCCCCCCCCCCCCC(=O)NCc1ccccc1 | > 100000 | 35800 | 59600 |  |  |  |  | 
CCCCCCCC/C=C\CCCCCCCC(=O)NCc1ccccc1 | 893 | 198 | 265 |  |  |  |  | 
CC/C=C\C/C=C\C/C=C\C/C=C\C/C=C\CCCC(=O)NCc1ccccc1 | 111 | 29 | 43 |  |  |  |  | 

Source: ChEMBL document CHEMBL4673367, “N-Benzyl-linoleamide, a Constituent of Lepidium meyenii (Maca), Is an Orally Bioavailable Soluble Epoxide Hydrolase Inhibitor That Alleviates Inflammatory Pain” (J Nat Prod, 2020)
